Measured values as given in ChEMBL document CHEMBL4680165, “β-Lactams with antiproliferative and antiapoptotic activity in breast and chemoresistant colon cancer cells” (Eur J Med Chem, 2020).
pIC50: −log10 of the molar value.

Assays:
[1] = Selectivity index, ratio of IC50 for human MCF7 cells to IC50 for human HT-29 cells assessed as reduction in cell viability after 72 hrs by alamar blue assay; format: functional
[2] = tested on: HT-29; test: Antiproliferative activity against human HT-29 cells assessed as reduction in cell viability after 72 hrs by alamar blue assay; format: functional, cell-based; conditions: HT-29, 72 h
How it was run: (§1)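 Cells seeded at 5 x 10^3/well (MCF-7) or 1 x 10^4/well (HT-29, HEK-293T) and treated after 24 h with serial dilutions (0.001-100 µM) in 1% v/v ethanol vehicle. Alamar Blue 10% v/v added at 72 h, then 3-5 h at 37 °C in the dark; fluorescence ex 530/em 590 nm. Viability relative to vehicle; IC50 from dose-response curves; mean of three experiments in triplicate.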

[3] = tested on: MCF7; test: Antiproliferative activity against human MCF7 cells assessed as reduction in cell viability after 72 hrs by alamar blue assay; format: functional, cell-based; conditions: MCF7, 72 h; how it was run: as §1

Compound | Ratio IC50 [1] | pIC50 [2] | pIC50 [3]
C=C(C)[C@@H]1C(=O)N(c2cc(OC)c(OC)c(OC)c2)[C@H]1c1ccc(OC)c(Cl)c1 | 0.56 | 6.32 | 6.57
C=C(C)[C@@H]1C(=O)N(c2cc(OC)c(OC)c(OC)c2)[C@H]1c1ccc(OC)c(I)c1 | 1.29 | 5.98 | 5.87
COc1ccc([C@H]2[C@H](Oc3ccccc3)C(=O)N2c2cc(OC)c(OC)c(OC)c2)cc1I | 0.9 | 6.63 | 6.68
COc1ccc([C@H]2[C@H](c3ccccc3)C(=O)N2c2cc(OC)c(OC)c(OC)c2)cc1Cl | 9.58 | 7.62 | 6.64
COc1ccc([C@@H]2N(c3cc(OC)c(OC)c(OC)c3)C(=O)C2(Cl)Cl)cc1C | 2.34 | 6.50 | 6.13
COc1ccc([C@@H]2N(c3cc(OC)c(OC)c(OC)c3)C(=O)C2(Cl)Cl)cc1F | 1.48 | 6.93 | 6.76
COc1ccc([C@H]2CC(=O)N2c2cc(OC)c(OC)c(OC)c2)cc1C | 1.68 | 6.72 | 6.50
COc1ccc([C@@H]2N(c3cc(OC)c(OC)c(OC)c3)C(=O)C2(Cl)Cl)cc1I | 3.53 | 6.60 | 6.05
COc1ccc([C@H]2[C@H](Oc3ccccc3)C(=O)N2c2cc(OC)c(OC)c(OC)c2)cc1C | 7.14 | 6.50 | 5.65
COc1ccc([C@H]2[C@H](c3ccccc3)C(=O)N2c2cc(OC)c(OC)c(OC)c2)cc1 | 0.68 | 7.66 | 7.82
C=C[C@@H]1C(=O)N(c2cc(OC)c(OC)c(OC)c2)[C@H]1c1ccc(OC)c(Cl)c1 | 0.41 | 6.53 | 6.92
C=C[C@@H]1C(=O)N(c2cc(OC)c(OC)c(OC)c2)[C@H]1c1ccc(OC)c(C)c1 | 1.67 | 6.71 | 6.48
C=C[C@@H]1C(=O)N(c2cc(OC)c(OC)c(OC)c2)[C@H]1c1ccc(OC)c(I)c1 | 0.7 | 6.51 | 6.67
COc1ccc([C@@H]2N(c3cc(OC)c(OC)c(OC)c3)C(=O)C2(Cl)Cl)cc1Br | 0.73 | 5.81 | 5.95
COc1ccc([C@H]2[C@H](O)C(=O)N2c2cc(OC)c(OC)c(OC)c2)cc1I | 4.77 | 7.68 | 7.00
COc1ccc([C@H]2[C@H](N)C(=O)N2c2cc(OC)c(OC)c(OC)c2)cc1F | 2.03 | 6.62 | 6.32
COc1ccc([C@@H]2N(c3cc(OC)c(OC)c(OC)c3)C(=O)C2(Cl)Cl)cc1Cl | 0.91 | 6.81 | 6.85
COc1ccc([C@H]2CC(=O)N2c2cc(OC)c(OC)c(OC)c2)cc1Cl | 0.91 | 6.81 | 6.85
C=C(C)[C@@H]1C(=O)N(c2cc(OC)c(OC)c(OC)c2)[C@H]1c1ccc(OC)c(C)c1 | 2.16 | 6.45 | 6.11
COc1ccc([C@H]2CC(=O)N2c2cc(OC)c(OC)c(OC)c2)cc1Br | 0.94 | 7.19 | 7.22
COc1ccc([C@H]2[C@H](Cl)C(=O)N2c2cc(OC)c(OC)c(OC)c2)cc1F |  | 7.82 | 7.40
COc1ccc([C@H]2[C@H](Cl)C(=O)N2c2cc(OC)c(OC)c(OC)c2)cc1C | 1.95 | 6.65 | 6.36
C=C(C)[C@@H]1C(=O)N(c2cc(OC)c(OC)c(OC)c2)[C@H]1c1ccc(OC)c(F)c1 | 0.48 | 6.17 | 6.49
C=C[C@@H]1C(=O)N(c2cc(OC)c(OC)c(OC)c2)[C@H]1c1ccc(OC)c(Br)c1 | 0.97 | 7.04 | 7.06
C=C[C@@H]1C(=O)N(c2cc(OC)c(OC)c(OC)c2)[C@H]1c1ccc(OC)c(F)c1 |  | 7.43 | 7.42
